Series [1] is described as follows: folding enthalpy; higher = less favourable; fluorescence melt of hairpins on a sequencing array, two-state fit. Conditions: sodium 0.088 M. A digest of the protocol: (§1)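 Two-state fits, bootstrapped, provided melting temperature and folding enthalpy from Cy3 fluorescence normalised to pre-quench Cy3 and to control constructs. Library hairpins with annealed Cy3 and quencher oligos were imaged on a sequenced MiSeq flow cell in 50 mM Na-HEPES pH 8.0, 25 mM NaCl, at 2.5 °C intervals up to 60 °C. Four replicates were combined with inverse-variance weighting. A 9.35 °C upward shift was applied to fitted temperatures to match UV melts.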

Series [2] can be described thus: melting temperature; fluorescence melt of hairpins on a sequencing array, two-state fit, raised by 9.35 °C to match UV melts. To be noted: sodium 0.088 M. A digest of the protocol:
as §1

As to GGGTTGGCGAAAGCCCCC (((..(((....)))))), the folding enthalpy in series [1] was -15.3 kcal/mol. The Tm in series [2] amounted to 46.3 °C.

In the case of GTAGCCCGAAAGGGGTAC (((.(((....))).))), in series [1], the folding enthalpy is -32 kcal/mol. For the same sequence, the Tm in series [2] was 68.5 °C.

For GTAACAGAAATGTTAC ((((((....)))))), in series [1], the folding enthalpy is -32.8 kcal/mol. In addition, the Tm in series [2] is 45.7 °C.

As to GCGTTTCACGC ((((...)))), the folding enthalpy in series [1] was -34.8 kcal/mol. In addition, the Tm in series [2] was 59.1 °C.

For GTGAGGGGAAACCCTTAC ((.((((....)))).)), in series [1], the folding enthalpy is -26.7 kcal/mol. Further, the Tm in series [2] worked out at 44.5 °C.

In the case of GCTCCGCGAAAGCGTCGC ((..(((....)))..)), in series [1], the folding enthalpy was -15.9 kcal/mol. The Tm in series [2] was 35.2 °C.

As for GCGCAAGGAAACTTACGC (((.(((....))).))), the folding enthalpy in series [1] was -30.6 kcal/mol. Moreover, in series [2], the Tm came to 46 °C.

For GATTTTGGAAACAAAATC (((((((....))))))), the folding enthalpy in series [1] was -46.4 kcal/mol. For the same sequence, in series [2], the Tm was 51.7 °C.

Regarding GGGTATGGAAACATGCCC (((.(((....))).))), the folding enthalpy in series [1] is -50.4 kcal/mol. The Tm in series [2] turned out to be 54.3 °C.

On to GTCTGACGAAAGTCGGAC (((.(((....))).))), for which the folding enthalpy in series [1] was -35.8 kcal/mol. Moreover, the Tm in series [2] came to 62.4 °C.

GTTTACGAAAGTAAAAAC ((((((....)))..))): the folding enthalpy in series [1] is -12 kcal/mol. In series [2], the Tm is 29.5 °C.

Take GTCAGCGGAAACGCTAAC ((.((((....)))).)): the folding enthalpy in series [1] is -15.2 kcal/mol. The Tm in series [2] was determined as 37.4 °C.

Consider GATCTCAGGGGAGATC ((((((....)))))), for which, in series [1], the folding enthalpy is -34.4 kcal/mol. Further, the Tm in series [2] is 52.5 °C.

Turning to GGGCGTACGAAAGTACCC (((..(((....)))))), the folding enthalpy in series [1] is -17.4 kcal/mol. In addition, in series [2], the Tm stood at 50.2 °C.

Consider GCAGCTCGAAAGAGTGC (((.(((....)))))), for which the folding enthalpy in series [1] was -30 kcal/mol. Besides, in series [2], the Tm was determined as 51.4 °C.

For GTAACTGGAAACAGTCAC ((.((((....)))).)), the folding enthalpy in series [1] was -17 kcal/mol. In addition, the Tm in series [2] came out at 34.8 °C.

With GAAAGCGAAAGCTTGTTC ((((((....)))..))), the folding enthalpy in series [1] is -12.5 kcal/mol. Also, the Tm in series [2] amounted to 36.8 °C.

For the sequence GTTGACCGAAAGGTTAAC (((.(((....))).))), the folding enthalpy in series [1] was -33.7 kcal/mol. For the same sequence, the Tm in series [2] is 53.1 °C.

Regarding GCCCGGGGAAACCTGGGC ((((.((....)).)))), the folding enthalpy in series [1] is -52.3 kcal/mol. Moreover, in series [2], the Tm is 62.3 °C.

In the case of CGAACGGAAACGTGCTCG ((((((....)))..))), the folding enthalpy in series [1] was -15.1 kcal/mol. The Tm in series [2] amounted to 28.5 °C.

As for GCGACCGAAAGGTTCCGC ((((((....)))..))), in series [1], the folding enthalpy was -18.8 kcal/mol. Also, in series [2], the Tm turned out to be 43.5 °C.

In the case of GGGGGCGAAAGCCTACCC ((((((....)))..))), in series [1], the folding enthalpy is -15 kcal/mol. Moreover, the Tm in series [2] turned out to be 49.8 °C.

As for GAGGTGGCGAAAGCCCTC (((..(((....)))))), the folding enthalpy in series [1] is -14.4 kcal/mol. In addition, the Tm in series [2] came to 43.7 °C.

Turning to GCGGCGTACCGC ((((....)))), the folding enthalpy in series [1] is -17.2 kcal/mol. The Tm in series [2] was 64.7 °C.

As for GCTTGTGGAAACATAAGC ((((.((....)).)))), the folding enthalpy in series [1] was -29.9 kcal/mol. For the same sequence, in series [2], the Tm is 46.8 °C.

As for GCATCAGGAAACTGACGC ((.((((....)))).)), the folding enthalpy in series [1] was -30 kcal/mol. Moreover, the Tm in series [2] turned out to be 44.5 °C.

As to GGTGGTGGAAACACCGTC (..((((....))))..), the folding enthalpy in series [1] was -22.8 kcal/mol. Moreover, the Tm in series [2] was 55.5 °C.

On to GATCGGGCTCCGATC ((((((...)))))), for which the folding enthalpy in series [1] is -35.8 kcal/mol. Further, the Tm in series [2] was 58.3 °C.

As to GGGCTAGCGAAAGCTCCC (((..(((....)))))), the folding enthalpy in series [1] was -15.1 kcal/mol. The Tm in series [2] amounted to 38.8 °C.

For GATCCGGATACGGATC ((((((....)))))), in series [1], the folding enthalpy was -38.8 kcal/mol. Moreover, in series [2], the Tm is 67.9 °C.

GCGACAACTCGC ((((....)))): in series [1], the folding enthalpy is -21.2 kcal/mol. In addition, in series [2], the Tm turned out to be 41.7 °C.

As to GATCAACGGTTGATC ((((((...)))))), in series [1], the folding enthalpy is -40.3 kcal/mol. In series [2], the Tm worked out at 44.7 °C.

Consider ATCCAGAAATGGAT (((((....))))), for which the folding enthalpy in series [1] was -14.3 kcal/mol. In addition, in series [2], the Tm was 41.2 °C.

In the case of GCGTCTGACGC ((((...)))), the folding enthalpy in series [1] is -24.1 kcal/mol. The Tm in series [2] is 56.7 °C.

In the case of GATCTATAGTAGATC ((((((...)))))), the folding enthalpy in series [1] is -22.4 kcal/mol. Moreover, the Tm in series [2] was determined as 38.6 °C.

Regarding CGGGAGCGGAAACGCCCG (((..(((....)))))), the folding enthalpy in series [1] was -21.4 kcal/mol. The Tm in series [2] was 53.6 °C.

Take GCTGAGCGAAAGCTATGC ((..(((....)))..)): in series [1], the folding enthalpy was -17.4 kcal/mol. In addition, the Tm in series [2] was 48.6 °C.

(Values after the array DNA melting data of Ke et al. (doi:10.1101/2024.01.08.574731).)
